Measured values: BindingDB's records for doi:10.1021/acs.jmedchem.5b01146 (University of California Irvine, 2016)

Target: Cytochrome P450 3A4 (Homo sapiens, UniProt P08684)
Assay: Binding affinity to C-terminal four-histidine tagged human CYP3A4delta3 to 24 residues expressed in Escherichia coli assessed as spectral dissociation constant by spectrophotometric method
In short: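 Purified recombinant CYP3A4 titrated in 50 mM phosphate pH 7.4 with 20% glycerol and 1 mM DTT, adding small aliquots of compound in DMSO (final solvent <2%). Absorbance spectra recorded on a spectrophotometer. Ks obtained by one- or two-site saturation fitting of absorbance change versus ligand concentration.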

Chain of Cytochrome P450 3A4 (P08684 whole entry, the tested form may be a part): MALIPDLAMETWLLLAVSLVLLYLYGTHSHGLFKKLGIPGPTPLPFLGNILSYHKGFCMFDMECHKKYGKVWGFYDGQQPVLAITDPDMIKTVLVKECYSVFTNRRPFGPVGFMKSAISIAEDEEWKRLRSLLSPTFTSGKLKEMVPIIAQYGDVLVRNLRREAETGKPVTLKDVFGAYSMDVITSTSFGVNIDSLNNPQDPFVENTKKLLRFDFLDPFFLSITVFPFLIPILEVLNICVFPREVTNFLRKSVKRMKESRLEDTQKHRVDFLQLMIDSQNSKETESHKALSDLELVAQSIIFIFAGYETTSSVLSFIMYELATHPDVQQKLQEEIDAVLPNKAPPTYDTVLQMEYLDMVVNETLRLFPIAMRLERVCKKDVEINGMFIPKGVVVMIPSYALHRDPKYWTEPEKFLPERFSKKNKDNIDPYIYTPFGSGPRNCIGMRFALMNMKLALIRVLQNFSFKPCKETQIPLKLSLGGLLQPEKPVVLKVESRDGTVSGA

SMILES	Kd [µM]
CC(C)(C)OC(=O)NCCCCCC(=O)NCc1cccnc1	105
c1ccncc1 [CHEBI:16227]	4500
